Laboratory results: ChEMBL document CHEMBL1123227, “Tricyclic epines. Novel (E)- and (Z)-11H-dibenz[b,e]azepines as potential central nervous system agents. Variation of the basic side chain” (1986)

What was measured:
Type in all cases: functional
[1] = organism: Rattus norvegicus; experiment: Compound was tested or the anti-tryptamine activity in rats relative with respect to clozapine.
Summary of the method: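 Rats dosed ip 30 min before tryptamine hydrochloride 16 mg/kg iv. Effect means front paw clonic movements absent over 5 min observation after tryptamine. ED50 is the dose preventing the symptom in half the animals (Probit analysis); relative activity referenced to clozapine.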

[2] = organism: Rattus norvegicus; experiment: Compound was tested or the anti-tryptamine activity in rats
Summary of the method: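 Rats were challenged with tryptamine hydrochloride (16 mg/kg iv), with test substances given ip 30 min beforehand. Activity was scored as absence of clonic front paw movements over a 5 min observation after tryptamine. ED50 was the dose preventing the symptom in half the animals, determined by Probit analysis.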

[3] = organism: Oryctolagus cuniculus; experiment: Compound was tested for the muscle-relaxing activity in rabbits
Summary of the method: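 Muscle electrical activity during contraction was recorded and pulses were counted. A 5 s extension was repeated every 1 min. Once pulse counts were constant (control value), the substance was given iv, and post-dose pulses were related to that value. Four to six animals were used per dose. ED50 was the dose halving muscle activity from the initial value.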

[4] = organism: Mus musculus; experiment: Anticholinergic activity relative with respect to clozapine.
[5] = organism: Mus musculus; experiment: Sedative activity relative with respect to clozapine.
[6] = organism: Mus musculus; experiment: Anticholinergic activity in mice.
Summary of the method: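 Groups of 10 female NMRI mice received a lethal dose of physostigmine (0.825 mg/kg sc). Test substances were given orally 30 min before the physostigmine.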

[7] = organism: Mus musculus; experiment: Sedative activity in mice
[8] = organism: Rattus norvegicus; experiment: Compound was tested for the apomorphine antagonistic activity in rats expressed as relative activity
Summary of the method: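 Female Sprague–Dawley rats, groups of four to six. Oral dosing 90 min before apomorphine 1.5 mg/kg sc. Jaw movements recorded via implanted electrodes (mandibulogram).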

Compound	Relative activity [1]	ED50 [2] [mg/kg]	ED50 [3] [mg/kg]	Relative activity [4]	Relative activity [5]	ED50 [6] [mg/kg]	ED50 [7] [mg/kg]	Relative activity [8]
CN1CCN(C2=Nc3ccccc3C(=CC#N)c3ccccc32)CC1	0.17	30	0.059					
C[N+]1([O-])CCN(C2=Nc3ccccc3C(=CC#N)c3ccccc32)CC1				0.89	0.33	15.9		
CCN1CCN(C2=Nc3ccccc3C(=CC#N)c3ccccc32)CC1	0.76	6.6	~0.32					
Cc1ccc2c(c1)N=C(N1CCN(C)CC1)c1ccccc1C2=CC#N	0.83	6	0.028	0.45	5.9		0.8	
CCN1CCCC1CNC1=Nc2ccccc2/C(=C/C#N)c2ccccc21 (configuration not stated)				<0.14	0.28	> 100	17.2	
N#C/C=C1/c2ccccc2N=C(NCCN)c2ccccc21				<0.14	<0.04	> 100	> 100	
Cc1ccc2c(c1)/C(=C/C#N)c1ccccc1C(N1CCN(C)CC1)=N2	0.23	~21	~0.1					
CN1CCN(C2=Nc3ccccc3/C(=C/C#N)c3ccccc32)CC1	0.06	79	0.046	0.81				
N#C/C=C1/c2ccccc2N=C(N2CCN(CCO)CC2)c2ccccc21				0.21	0.32	~68.1	14.6	
CN1CCC(OC2=Nc3ccccc3/C(=C/C#N)c3ccccc32)CC1				<0.66	<0.22	> 21.5	> 21.5	
N#C/C=C1/c2ccccc2N=C(N2CCOC(CO)C2)c2ccccc21 (configuration not stated)				0.3	<0.1	~46.4	> 46.4	
N#C/C=C1/c2ccccc2N=C(N2CCNCC2)c2ccccc21				0.66	0.15	21.3	30.6	
N#C/C=C1/c2ccccc2N=C(NCCN2CCOCC2)c2ccccc21				<0.14	0.58	> 100	8.12	
CN(C)CCN(C)C1=Nc2ccccc2/C(=C/C#N)c2ccccc21				0.45	0.32	~31.6	~14.7	
CN1CCCCC1COC1=Nc2ccccc2/C(=C/C#N)c2ccccc21 (configuration not stated)				0.21	0.11	~68.1	43.6	
N#C/C=C1/c2ccccc2N=C(N2CCOCC2)c2ccccc21				<0.14	< 0.04	> 100	> 100	
CN1CCN(C2=Nc3ccc(Cl)cc3/C(=C/C#N)c3ccccc32)CC1				0.88	0.19	16.1	25.6	
N#C/C=C1/c2ccccc2N=C(N2CCC(O)CC2)c2ccccc21				<0.14	<0.1	> 100	> 46.4	
Cc1ccc2c(c1)N=C(N1CC[N+](C)([O-])CC1)c1ccccc1/C2=C/C#N				0.45	1.78	31	2.66	
C[N+]1([O-])CCN(C2=Nc3ccccc3/C(=C/C#N)c3ccccc32)CC1				0.14	0.26	~100		
Cc1ccc2c(c1)N=C(N1CCN(CCN3CCOC3=O)CC1)c1ccccc1/C2=C\C#N				<0.3	0.5	> 46.4	9.56	
CC1CCN(C2=Nc3ccccc3/C(=C/C#N)c3ccccc32)CC1				<0.3	0.07	> 46.4	~68.1	
CC1CN(C2=Nc3ccccc3/C(=C/C#N)c3ccccc32)CCN1C (configuration not stated)				1.84	0.59	7.68	8.08	
CN1CCCN(C2=Nc3ccccc3/C(=C/C#N)c3ccccc32)CC1				2.57	<0.22	5.49	> 21.5	

Compound	Relative activity [1]	ED50 [2] [mg/kg]	ED50 [3] [mg/kg]	Relative activity [4]	Relative activity [5]	ED50 [6] [mg/kg]	ED50 [7] [mg/kg]	Relative activity [8]
CN1CCCC(COC2=Nc3ccccc3/C(=C/C#N)c3ccccc32)C1 (configuration not stated)				2.38	<0.1	5.92	> 46.4	
N#C/C=C1/c2ccccc2N=C(NCCN2CCCC2)c2ccccc21				<0.14	0.96	> 100	4.96	
CN1CCC(N(C)C2=Nc3ccccc3/C(=C/C#N)c3ccccc32)CC1				0.45	0.35	~31.6	13.4	
CCN1CCN(C2=Nc3ccccc3/C(=C\C#N)c3ccccc32)CC1	<0.05	> 100						
CN1CCN(CCNC2=Nc3ccccc3/C(=C/C#N)c3ccccc32)CC1				<0.14	0.17	> 100	27.7	
CCN(CC)CCNC1=Nc2ccccc2/C(=C/C#N)c2ccccc21				<0.14	0.83	> 100	5.72	
Cc1ccc2c(c1)N=C(N1CCN(C)CC1)c1ccccc1/C2=C/C#N	0.1	51	0.25				33.6	
CN(C)CCCOC1=Nc2ccccc2/C(=C/C#N)c2ccccc21				0.59	<0.04	24	> 100	
CN1CCCC(CNC2=Nc3ccccc3/C(=C/C#N)c3ccccc32)C1 (configuration not stated)				0.3	<0.04	~46.4	> 100	
CN1CCC(NC2=Nc3ccccc3/C(=C/C#N)c3ccccc32)CC1				0.21	<0.04	~68.1	> 100	
CC1CN(C)CCN1C1=Nc2ccccc2/C(=C/C#N)c2ccccc21 (configuration not stated)				0.66	0.22	~21.5	~21.5	
C[N+]1([O-])CCN(C2=Nc3ccccc3/C(=C\C#N)c3ccccc32)CC1				1.61	0.04	8.75		
N#C/C=C1/c2ccccc2N=C(N2CCN(CCN3CCOC3=O)CC2)c2ccccc21				0.28	0.12	51	39.4	
N#C/C=C1/c2ccccc2N=C(N2CC[N+]([O-])(CCO)CC2)c2ccccc21				0.36	0.46	39	10.3	
N#C/C=C1/c2ccccc2N=C(NCCN2CCCCC2)c2ccccc21				<1.41		> 10		
CCN1CCN(C2=Nc3ccccc3/C(=C/C#N)c3ccccc32)CC1				<0.66	1.7	> 21.5	2.79	
C[N+]1([O-])CCCC(COC2=Nc3ccccc3/C(=C/C#N)c3ccccc32)C1 (configuration not stated)				<0.14	<0.04	> 100	> 100	
CN(C)CCNC1=Nc2ccccc2/C(=C/C#N)c2ccccc21				<0.14	0.31	> 100	15.5	
Cc1ccc2c(c1)N=C(N1CCN(C)CC1)c1ccccc1/C2=C\C#N	0.5	10	0.014			~100		
CN(C)CCCNC1=Nc2ccccc2/C(=C/C#N)c2ccccc21				<0.3	<0.1	> 46.4	> 46.4	
CN(C)CCOC1=Nc2ccccc2/C(=C/C#N)c2ccccc21				0.57	0.14	24.9	34.8	
N#C/C=C1/c2ccccc2N=C(N2CCC(O)(c3ccccc3)CC2)c2ccccc21				<0.14	<0.1	> 100	> 46.4	
CN1CCN(C2=Nc3ccccc3/C(=C\C#N)c3ccccc32)CC1	0.16	32	~1	3	<0.2			
CN1CCN(C2=Nc3cc(Cl)ccc3Nc3ccccc32)CC1 [CLOZAPINE]	1	5	0.028	1	1			1
